Measurements: ChEMBL document CHEMBL1137744, “Parallel synthesis, molecular modelling and further structure-activity relationship studies of new acylthiocarbamates as potent non-nucleoside HIV-1 reverse transcriptase inhibitors” (Eur J Med Chem, 2009)
Calls of active or inactive are those of the source. The rule behind the calls is not given here.

Columns and labels:
[1] = system: Human immunodeficiency virus 1; assay: Antiviral activity against HIV1 3B expressing reverse transcriptase Y181C mutant infected in human MT4 cells assessed as inhibition of virus-induced cytopathogenicity by MTT assay; assay type: functional, organism-based; conditions: Human immunodeficiency virus 1, 3B
Outline: (§1)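 MT-4 cells infected with HIV-1 carrying the Y181C RT mutation, alongside wild-type virus. EC50 is the concentration giving 50% protection from virus-induced cytopathogenicity, read by MTT. Values are means of three separate experiments run in triplicate. The ratio is EC50(Y181C)/EC50(wt).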

[2] = Selectivity index, ratio of CC50 for human MT4 cells to EC50 for HIV1 3B; assay type: toxicity, cell-based; conditions: read-out: Ratio CC50/EC50
Outline: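 Computed as CC50/EC50. Both come from MTT readings in MT-4 cells: CC50 is 50% viability loss in mock-infected cells, and EC50 is 50% protection from HIV-1-induced cytopathogenicity. Each is the mean of three experiments.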

[3] = Cytotoxicity against human MT4 cells by MTT assay; assay type: cell-based
Outline: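 Uninfected (mock-infected) MT-4 cells were exposed to compound and viability was read by MTT. CC50 is the concentration cutting viability by 50%. Values are means of three separate experiments, with triplicate samples varying by less than 10%.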

[4] = system: Human immunodeficiency virus 1; assay: Antiviral activity against HIV1 3B infected in human MT4 cells assessed as inhibition of virus-induced cytopathogenicity by MTT assay; assay type: functional, organism-based; conditions: Human immunodeficiency virus 1, 3B
Outline: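 MT-4 cells infected with HIV-1 and read by MTT viability. EC50 is the concentration giving 50% protection of cells from virus-induced cytopathogenicity. Values are means of three separate experiments, with variation among triplicate samples under 10%.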

[5] = system: Human immunodeficiency virus 1; assay: Ratio of EC50 for HIV1 3B expressing reverse transcriptase Y181C mutant to EC50 for HIV1 3B; assay type: functional; outline: as §1
[6] = system: Human immunodeficiency virus 1; assay: Antiviral activity against HIV1 3B expressing reverse transcriptase K103N/Y181C double mutant infected in human MT4 cells assessed as inhibition of virus-induced cytopathogenicity by MTT assay; assay type: functional, organism-based

| SMILES | EC50 [1] [µM] | selectivity ratio [2] | CC50 [3] [µM] | EC50 [4] [µM] | Ratio EC50 [5] | Activity [6] |
| --- | --- | --- | --- | --- | --- | --- |
| O=C1c2ccccc2C(=O)N1CCOC(=S)N(C(=O)c1cccc(F)c1F)c1ccc(Cl)cc1 | 6 | 7250 | 58 | 0.008 | 750 | inactive |
| O=C1c2ccccc2C(=O)N1CCOC(=S)N(C(=O)c1cc2ccccc2s1)c1ccc(Cl)cc1 | 12 | 280 | 56 | 0.2 | 60 | inactive |
| O=C1c2ccccc2C(=O)N1CCOC(=S)N(C(=O)c1cc(Cl)cc(Cl)c1)c1ccc(Cl)cc1 | 8.2 | 4000 | 32 | 0.008 | 1025 | inactive |
| Cc1ccc2c(c1)C(=O)N(CCOC(=S)N(C(=O)c1cccnc1Cl)c1ccc(Cl)cc1)C2=O | 6.7 | 817 | 49 | 0.06 | 112 | inactive |
| O=C1c2ccccc2C(=O)N1CCOC(=S)N(C(=O)c1ccc(F)cc1F)c1ccc(Cl)cc1 | 5.4 | 5200 | 52 | 0.01 | 540 | inactive |
| Cc1cccc(C(=O)N(C(=S)OCCN2C(=O)c3ccccc3C2=O)c2ccc(Cl)cc2)c1 | 6 | 5800 | 58 | 0.01 | 600 | inactive |
| O=C1c2ccccc2C(=O)N1CCOC(=S)N(C(=O)c1cccc(Cl)c1Cl)c1ccc(Cl)cc1 | 4.2 | 540 | 54 | 0.1 | 42 | inactive |
| O=C1c2ccccc2C(=O)N1CCOC(=S)N(C(=O)c1ccc(F)c(F)c1)c1ccc(Cl)cc1 | 56 | 6500 | 52 | 0.008 | 7000 | inactive |
| Cc1cc(C(=O)N(C(=S)OCCN2C(=O)c3ccccc3C2=O)c2ccc(Cl)cc2)ccc1Br | 10.9 | 2570 | 18 | 0.007 | 1557 | inactive |
| O=C1c2ccccc2C(=O)N1CCOC(=S)N(C(=O)c1ccc(Cl)c([N+](=O)[O-])c1)c1ccc(Cl)cc1 | 9 | 2400 | 48 | 0.02 | 450 | inactive |
| CC(COC(=S)N(C(=O)c1cccc([N+](=O)[O-])c1)c1ccc(Cl)cc1)N1C(=O)c2ccccc2C1=O (racemic) | 5 | 1540 | 77 | 0.05 | 100 | inactive |
| Cc1cc(C(=O)N(C(=S)OCCN2C(=O)c3ccccc3C2=O)c2ccc(Cl)cc2)c(C)o1 | 7.5 | 2000 | 40 | 0.02 | 375 | inactive |
| Cc1cccc2c1C(=O)N(CCOC(=S)N(C(=O)c1cccc([N+](=O)[O-])c1)c1ccc(Cl)cc1)C2=O | 4.2 | 1470 | 44 | 0.03 | 140 | inactive |
| O=C1c2ccccc2C(=O)N1CCOC(=S)N(C(=O)c1ccc([N+](=O)[O-])cc1)c1ccc(Cl)cc1 | 26 | > 1670 | > 100 | 0.06 | 433 | inactive |
| O=C1c2ccccc2C(=O)N1CCOC(=S)N(C(=O)c1ccc2ccccc2c1)c1ccc(Cl)cc1 | 11 | 1850 | 37 | 0.02 | 550 | inactive |
